Experimental data taken from ChEMBL document CHEMBL3351816, “Structure-based optimization of a peptidyl inhibitor against calcineurin-nuclear factor of activated T cell (NFAT) interaction” (J Med Chem, 2014).
pIC50, pKd: −log10 of the molar value. Calls of active or inactive are those of the source. No cut-off for these calls is given here. Numbered stars: 1 amine (or outer) side, 2 acyl side, 3 side chain; on linkers, the order of the positions; unused ones are H or OH. Square brackets hold non-standard residues; d marks the D form. Peptide text beside a SMILES is read from it. X1 = CC1(C)SC[C@@H](C(=O)[*:2])N1[*:1]; Tle = CC(C)(C)[C@H](N)C(=O)O

Assays:
[1] = species on record: Homo sapiens; test: (§1) Inhibition of FITC-labelled […] binding to calcineurin (unknown origin) by modified fluorescence anisotropy assay
[2] = as §1; parameters: species or system Homo sapiens
[3] = Binding affinity to GST-calcineurin fusion protein substrate docking site (unknown origin) expressed in Escherichia coli BL21 cells by fluorescence anisotropy assay; parameters: species or system Homo sapiens
Summary of the method: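 GST–CN fusion expressed in E. coli BL21, glutathione-Sepharose purified. FA read at ex 485/em 525 nm; KD from fitting FA versus CN concentration with correction for fluorophore–protein interaction.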

[4] = Half life in 25% human serum at 37 degC; type: ADME
Summary of the method: (§2)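 Peptides were incubated in diluted human serum (25%) at 37 °C for up to 6 h. The amount of intact peptide remaining was monitored over time by HPLC.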

[5] = test system: Serum; test: Drug metabolism in 25% human serum at 37 degC at 6 hrs; type: ADME, cell-free; summary of the method: as §2
[6] = test system: HeLa; test: Inhibition of calcineurin in human HeLa cells assessed as blocked of GFP-NFAT translocation at 500 nM prior to ionomycin treatment by fluorescence based confocal microscopy in presence of ionomycin; type: cell-based
Summary of the method: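 HeLa cells stably expressing GFP–NFAT1 pretreated with R11-conjugated peptide (500 nM), then stimulated with ionomycin. Time-lapse live-cell confocal imaging; increase in nuclear fluorescence after 10 min ionomycin compared with inhibitor-free control (100%). Mean ± SD from at least 30 cells; two-tailed t test.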

[7] = molecular target: T1, Tyrosine-protein phosphatase non-receptor type 1 (Homo sapiens, UniProt P18031); test: Binding affinity to PTP1B (unknown origin)
T1 sequence (P18031 whole entry): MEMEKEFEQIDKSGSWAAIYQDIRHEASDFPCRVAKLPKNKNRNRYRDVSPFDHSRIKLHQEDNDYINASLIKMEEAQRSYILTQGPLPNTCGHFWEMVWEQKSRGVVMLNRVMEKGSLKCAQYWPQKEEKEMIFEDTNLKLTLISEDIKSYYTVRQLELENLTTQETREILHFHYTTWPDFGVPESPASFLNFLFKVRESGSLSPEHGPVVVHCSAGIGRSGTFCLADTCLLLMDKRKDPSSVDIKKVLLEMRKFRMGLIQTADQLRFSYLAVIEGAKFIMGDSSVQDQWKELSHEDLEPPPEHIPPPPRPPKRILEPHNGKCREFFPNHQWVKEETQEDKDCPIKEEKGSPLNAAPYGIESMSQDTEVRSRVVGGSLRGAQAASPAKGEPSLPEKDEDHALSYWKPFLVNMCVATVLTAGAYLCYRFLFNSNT

[8] = test system: GTPase KRas (Homo sapiens), P01116 [G12V]; test: Binding affinity to K-Ras G12V mutant (unknown origin)
[9] = molecular target: Albumin (Bos taurus, UniProt P02769); test: Binding affinity to bovine serum albumin; type: ADME; settings: cattle, isolated protein
[10] = molecular target: Growth factor receptor-bound protein 2 (Homo sapiens) (UniProt P62993); test: Binding affinity to SH2 domain of Grb2 (unknown origin)
[11] = test system: Serum; test: Drug metabolism in 25% human serum assessed as compound remaining at 37 degC; type: ADME, cell-free
Summary of the method: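 Peptide incubated in human serum diluted to 25% at 37 °C; remaining intact peptide quantified by HPLC over time up to 6 h.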

[12] = molecular target: Tyrosine-protein phosphatase non-receptor type 6 (Homo sapiens, UniProt P29350); test: Binding affinity to SHP1 (unknown origin)
Sequence of Tyrosine-protein phosphatase non-receptor type 6 (P29350 whole entry): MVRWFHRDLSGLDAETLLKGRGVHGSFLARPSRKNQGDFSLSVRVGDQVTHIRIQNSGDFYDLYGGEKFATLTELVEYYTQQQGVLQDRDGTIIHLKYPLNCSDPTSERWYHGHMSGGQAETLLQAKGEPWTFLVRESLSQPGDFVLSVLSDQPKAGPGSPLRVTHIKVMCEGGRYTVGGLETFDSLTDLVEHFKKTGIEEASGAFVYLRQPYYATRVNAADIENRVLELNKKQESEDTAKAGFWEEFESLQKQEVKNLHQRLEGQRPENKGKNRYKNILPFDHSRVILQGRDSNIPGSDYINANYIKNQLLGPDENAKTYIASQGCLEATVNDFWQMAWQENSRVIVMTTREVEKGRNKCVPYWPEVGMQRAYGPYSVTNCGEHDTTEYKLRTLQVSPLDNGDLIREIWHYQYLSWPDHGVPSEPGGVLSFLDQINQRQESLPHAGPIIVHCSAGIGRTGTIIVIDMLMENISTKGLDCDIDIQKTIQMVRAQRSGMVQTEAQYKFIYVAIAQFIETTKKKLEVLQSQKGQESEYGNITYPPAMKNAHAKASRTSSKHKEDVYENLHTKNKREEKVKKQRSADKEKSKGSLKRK

Sequence of GTPase KRas (Homo sapiens), P01116 [G12V] (P01116 whole entry G12V): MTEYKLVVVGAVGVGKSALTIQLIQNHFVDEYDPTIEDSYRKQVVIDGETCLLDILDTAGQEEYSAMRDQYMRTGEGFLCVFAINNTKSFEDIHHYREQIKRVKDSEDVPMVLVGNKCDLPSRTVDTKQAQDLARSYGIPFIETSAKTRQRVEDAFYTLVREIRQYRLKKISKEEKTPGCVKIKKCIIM
Sequence of Growth factor receptor-bound protein 2 (Homo sapiens) (P62993 whole entry, looked up, the tested form may be a part): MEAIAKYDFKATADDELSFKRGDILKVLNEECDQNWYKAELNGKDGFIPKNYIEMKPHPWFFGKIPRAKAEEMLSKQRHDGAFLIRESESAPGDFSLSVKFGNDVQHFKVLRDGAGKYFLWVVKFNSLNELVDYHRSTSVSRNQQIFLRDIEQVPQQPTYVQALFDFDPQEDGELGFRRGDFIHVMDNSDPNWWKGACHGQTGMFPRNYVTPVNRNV
Sequence of Albumin (P02769 whole entry, the tested form may be a part): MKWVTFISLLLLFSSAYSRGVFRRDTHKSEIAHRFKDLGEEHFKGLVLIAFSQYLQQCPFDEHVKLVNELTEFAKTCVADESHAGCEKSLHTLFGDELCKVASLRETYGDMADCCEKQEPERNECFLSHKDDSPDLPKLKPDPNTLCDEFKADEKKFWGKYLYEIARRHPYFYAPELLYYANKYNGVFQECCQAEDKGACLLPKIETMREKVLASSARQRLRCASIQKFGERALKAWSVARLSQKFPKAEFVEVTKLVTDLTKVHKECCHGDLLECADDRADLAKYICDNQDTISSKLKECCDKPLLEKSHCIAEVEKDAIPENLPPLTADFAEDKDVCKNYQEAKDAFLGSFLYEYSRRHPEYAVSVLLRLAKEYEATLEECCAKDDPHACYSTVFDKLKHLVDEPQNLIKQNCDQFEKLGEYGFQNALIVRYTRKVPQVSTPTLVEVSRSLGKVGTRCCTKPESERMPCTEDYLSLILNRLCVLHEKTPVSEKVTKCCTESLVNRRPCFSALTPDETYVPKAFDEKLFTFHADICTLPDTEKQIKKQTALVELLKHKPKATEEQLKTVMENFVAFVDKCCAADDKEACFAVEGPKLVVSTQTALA

Compound | inhibition [1] | pIC50 [2] | pKd [3] | inhibition [6] | also measured
CC[C@H](C)[C@H](NC(=O)[C@@H](NC(=O)[C@@H]1CCCN1C(=O)[C@H](Cc1cnc[nH]1)NC(=O)[C@@H]1CCCN1C(=O)CN)C(C)C)C(=O)N[C@H](C(=O)N[C@H](C(=O)N[C@H](C(=O)NCC(=O)N1CCC[C@H]1C(=O)N[C@@H](Cc1cnc[nH]1)C(=O)N[C@@H](CCC(=O)O)C(=O)N[C@@H](CCC(=O)O)C(=O)O)C(C)O)[C@@H](C)CC)C(C)C (stereo not given in full) | Dose-dependent effect | 5.39 | 6.32 | – | half-life [4]: 1 h; Stability [5]: Unstable
CCCOC(=O)CNC(=O)[C@H](CCC(=O)O)NC(=O)[C@H](CCC(=O)O)NC(=O)[C@H](Cc1cnc[nH]1)NC(=O)[C@@H]1CSC(C)(C)N1C(=O)CNC(=O)[C@@H](NC(=O)[C@@H](NC(=O)[C@@H](NC(=O)[C@@H](NC(=O)[C@@H](NC(=O)[C@@H]1CCCN1C(=O)[C@H](Cc1cnc[nH]1)NC(=O)[C@@H]1CCCN1C(=O)CNC(=O)CCSSC[C@H](NC(=O)[C@H](CCCNC(=N)N)NC(=O)[C@H](CCCNC(=N)N)NC(=O)[C@H](CCCNC(=N)N)NC(=O)[C@H](CCCNC(=N)N)NC(=O)[C@H](CCCNC(=N)N)NC(=O)[C@H](CCCNC(=N)N)NC(=O)[C@H](CCCNC(=N)N)NC(=O)[C@H](CCCNC(=N)N)NC(=O)[C@H](CCCNC(=N)N)NC(=O)[C@H](CCCNC(=N)N)NC(=O)[C@H](CCCNC(=N)N)NC(C)=O)C(N)=O)C(C)(C)C)[C@@H](C)CC)C(C)(C)C)[C@@H](C)CC)[C@@H](C)O | – | – | – | 95% | –
CC[C@H](C)[C@H](NC(=O)[C@@H](NC(=O)[C@@H](NC(=O)[C@@H](NC(=O)[C@@H]1CCCN1C(=O)[C@H](Cc1cnc[nH]1)NC(=O)[C@@H]1CCCN1C(=O)CN)C(C)(C)C)[C@@H](C)CC)C(C)(C)C)C(=O)N[C@H](C(=O)NCC(=O)N1CCC[C@H]1C(=O)N[C@@H](Cc1cnc[nH]1)C(=O)N[C@@H](CCC(=O)O)C(=O)N[C@@H](CCC(=O)O)C(=O)O)[C@@H](C)O (H-GPHP[Tle]I[Tle]ITGPHEE-OH) | Dose-dependent effect | 6.55 | 7.37 | – | –
CC[C@H](C)[C@H](NC(=O)[C@@H](NC(=O)[C@@H](NC(=O)[C@@H](NC(=O)[C@@H]1CCCN1C(=O)[C@H](Cc1cnc[nH]1)NC(=O)[C@@H]1CCCN1C(=O)CN)C(C)(C)C)[C@@H](C)CC)C(C)(C)C)C(=O)N[C@H](C(=O)NCC(=O)N1[C@H](C(=O)N[C@@H](Cc2cnc[nH]2)C(=O)N[C@@H](CCC(=O)O)C(=O)N[C@@H](CCC(=O)O)C(=O)O)CSC1(C)C)[C@@H](C)O (H-GPHP[Tle]I[Tle]ITG[X1]HEE-OH) | Dose-dependent effect | 6.96 | 8.59 | 95% | pKd [7]: 5.05; Activity [8]: inactive; Activity [9]: Not Active; Activity [10]: inactive; Stability [11]: 60%; pKd [12]: < 4.82
H-GPHAVAVAAGPHEE-OH | – | – | < 3.70 | – | –
